Experimental data from ChEMBL document CHEMBL1221211, “Synthesis enables identification of the cellular target of leucascandrolide A and neopeltolide” (Nat Chem Biol, 2008).
The source made the active and inactive calls. No cut-off for these calls is given here.

Columns and labels:
A549 [1] = assay: (§1) Inhibition of bc1 complex in human A549 cells assessed as reduction in ATP production in presence of 10 mM of 2-DG; assay type: cell-based
How it was run: (§2)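 A549 cells seeded at 2500 cells/well, left 4 h, then given graded compound with or without 10 mM 2-deoxyglucose for 30 min; duplicate wells; ATP by luciferase luminescence, converted to nmol/cell via ATP standard curve; expressed as % of vehicle; IC50 from ATP decrease.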

HCT-116 [2] = assay: Effect on cellular respiration in human HCT116 cells assessed as increase in NADH level at 2.5 uM by fluorescence assay; assay type: functional
How it was run: (§3)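 HCT116 cells seeded at 200 000 per collagen-coated dish, grown 41 h at 37°C, fresh medium 30–60 min; NADH autofluorescence by spinning-disk confocal microscopy (ex 350 ± 25, em 457 ± 25 nm) every 30 s at 37°C, baseline then 4 min after compound; % change from average initial vs post-addition fluorescence.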

HCT-116 [3] = assay: Effect on cellular respiration in human HCT116 cells assessed as increase in NADH level at 0.5 uM by fluorescence assay; assay type: functional, cell-based; how it was run: as §3
[4] = Inhibition of Saccharomyces cerevisiae Cytochrome b-c1 complex
Saccharomyces cerevisiae [5] = assay: Inhibition of Saccharomyces cerevisiae NADH oxidase at 10 nM
[6] = Inhibition of bovine Cytochrome b-c1 complex; parameters: species or system Bos taurus
How it was run: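 Bovine heart mitochondrial bc1 complex purified (DEAE wash 150 mM NaCl, 150–400 mM NaCl gradient), diluted to 0.686 mg/ml in 50 mM phosphate pH 7.5, 300 mM NaCl, 0.1 g/l dodecyl maltoside; activity assayed in 40 mM potassium phosphate pH 7.4, 0.5 mM EDTA by monitoring reduction of equine cytochrome c; dose-response.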

Saccharomyces cerevisiae [7] = assay: Effect on NADH dehydrogenase in respiratory chain of Saccharomyces cerevisiae W303-1A mitochondria at […]
Saccharomyces cerevisiae [8] = assay: Effect on cytochrome c oxidase activity of respiratory chain in Saccharomyces cerevisiae W303-1A mitochondria at […]
Saccharomyces cerevisiae [9] = assay: Inhibition of cellular respiration in Saccharomyces cerevisiae W303-1A assessed as level of cytochrome b at 10 uM in presence of inhibitor; assay type: functional, organism-based
A549 [10] = assay: Inhibition of cell proliferation in human A549 cells in after 48 hrs; assay type: functional; settings: A549, 48 h
PC-3 [11] = assay: Inhibition of cell proliferation in human PC3 cells in after 48 hrs; assay type: functional; settings: PC-3, 48 h
HCT-116 [12] = assay: Inhibition of cell proliferation in human HCT116 cells in after 48 hrs; assay type: functional; settings: HCT-116, 48 h
HCT-116 [13] = assay: Induction of cell cycle arrest in human HCT116 assessed as accumulation at G1-phase at 100 uM after 24 hrs by FACS analysis; assay type: functional
HCT-116 [14] = assay: Induction of cell cycle arrest in human HCT116 assessed as accumulation at S-phase at 100 uM after 24 hrs by FACS analysis; assay type: functional; settings: HCT-116, 24 h
HCT-116 [15] = assay: Induction of cell cycle arrest in human HCT116 assessed as accumulation at G2/M-phase at 100 uM after 24 hrs by FACS analysis; assay type: functional
Saccharomyces cerevisiae [16] = assay: Antifungal activity against Saccharomyces cerevisiae W303-1A in galactose agar media at 50 uM after 24 hrs by spectrophotometry; assay type: functional, organism-based
Saccharomyces cerevisiae [17] = assay: Antifungal activity against Saccharomyces cerevisiae W303-1A harboring rvs161 deficient mutant gene supersensitive strain in galactose agar media at 50 uM after 24 hrs by spectrophotometry; assay type: functional, organism-based
Saccharomyces cerevisiae [18] = assay: Antifungal activity against Saccharomyces cerevisiae W303-1A harboring snf4 deficient mutant gene in galactose agar media at 50 uM after 24 hrs by spectrophotometry; assay type: functional, organism-based
Saccharomyces cerevisiae [19] = assay: Antifungal activity against Saccharomyces cerevisiae W303-1A harboring snf6 deficient mutant gene in galactose agar media at 50 uM after 24 hrs by spectrophotometry; assay type: functional, organism-based
Saccharomyces cerevisiae [20] = assay: Antifungal activity against Saccharomyces cerevisiae W303-1A harboring kcs1 deficient mutant gene in galactose agar media at 50 uM after 24 hrs by spectrophotometry; assay type: functional, organism-based
Saccharomyces cerevisiae [21] = assay: Antifungal activity against Saccharomyces cerevisiae W303-1A harboring atg11 deficient mutant gene in galactose agar media at 50 uM after 24 hrs by spectrophotometry; assay type: functional, organism-based
Saccharomyces cerevisiae [22] = assay: Antifungal activity against Saccharomyces cerevisiae W303-1A in glycerol agar media at 1 ug […] by disk diffusion method; assay type: functional; settings: read-out: DIZ
How it was run: (§4)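 W303-1A grown to saturation in YPD at RT, diluted 10-fold, spread onto YPD (2% glucose) or YPGly (3% v/v glycerol) agar; compound in 20 μl water applied to paper discs placed on agar; plates incubated 2–3 days at 30°C; growth-inhibition zone diameter read.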

Saccharomyces cerevisiae [23] = assay: Antifungal activity against Saccharomyces cerevisiae W303-1A in glucose agar media at 1 ug […] by disk diffusion method; assay type: functional; settings: read-out: DIZ; how it was run: as §4
Saccharomyces cerevisiae [24] = assay: Antifungal activity against Saccharomyces cerevisiae petite strain in glucose agar media at 0.5 ug […] by disk diffusion method; assay type: functional; settings: read-out: DIZ
How it was run: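 Petite (ρ0) W303-1A made by ethidium bromide (25 μg/ml) treatment in minimal glucose medium, regrown drug-free, identified as white colonies failing to grow on YPGly. Saturated YPD culture diluted 10-fold, spread on glucose agar; compound in 20 μl water on paper discs; 2–3 days at 30°C; zone of inhibition read.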

[25] = as §1; assay type: cell-based; how it was run: as §2
A549 [26] = assay: Inhibition of bc1 complex in human A549 cells assessed as reduction in ATP production; assay type: cell-based; how it was run: as §2
143B [27] = assay: Inhibition of bc1 complex in human 143B cells assessed as reduction in ATP production in presence of […] of CCCP; assay type: cell-based
143B [28] = assay: Inhibition of bc1 complex in human 143B cells assessed as reduction in oxygen uptake at 25 nM in presence of […] of CCCP; assay type: cell-based
How it was run: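 143B cells (4 × 10^6 per aliquot) in serum-free medium in stirred respirometer chamber at 37°C; O2 consumption by oxygen electrode; compound added dose-wise, then CCCP uncoupler added to test whether respiration returns.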

[29] = target: T1, Succinate dehydrogenase [ubiquinone] cytochrome b small subunit, mitochondrial (Saccharomyces cerevisiae) (UniProt P37298); assay: Effect on succinate:ubiquinone oxidoreductase activity of respiratory chain in Saccharomyces cerevisiae W303-1A mitochondria at […]
T1 sequence (whole entry): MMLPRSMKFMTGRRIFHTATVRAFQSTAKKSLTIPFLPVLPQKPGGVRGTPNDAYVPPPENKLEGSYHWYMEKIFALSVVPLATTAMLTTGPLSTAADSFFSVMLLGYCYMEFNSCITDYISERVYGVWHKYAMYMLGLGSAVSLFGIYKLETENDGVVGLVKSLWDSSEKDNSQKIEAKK

Saccharomyces cerevisiae [30] = assay: Antifungal activity against Saccharomyces cerevisiae W303-1A in glucose agar media at 0.5 ug after 2 to 3 days by disk diffusion method; settings: read-out: DIZ
K562 = assay: Cytotoxicity against human K562 cells; assay type: functional
A549 [31] = assay: Cytotoxicity against human A549 cells; assay type: functional
NCI-H226 = assay: Cytotoxicity against human NCI-H226 cells; assay type: functional
HCT-116 [32] = assay: Cytotoxicity against human HCT116 cells; assay type: functional
SF-268 = assay: Cytotoxicity against human SF268 cells; assay type: functional
Malme-3M = assay: Cytotoxicity against human MALME-3M cells; assay type: functional
M14 = assay: Cytotoxicity against human M14 cells; assay type: functional
SK-MEL-5 = assay: Cytotoxicity against human SK-MEL-5 […]; assay type: functional
OVCAR-8 = assay: Cytotoxicity against human OVCAR8 cells; assay type: functional
SK-OV-3 = assay: Cytotoxicity against human SKOV3 cells; assay type: functional
786-0 = assay: Cytotoxicity against human 786-0 cells; assay type: functional
CAKI-1 = assay: Cytotoxicity against human Caki1 cells; assay type: functional
PC-3 [33] = assay: Cytotoxicity against human PC3 cells; assay type: functional
DU-145 = assay: Cytotoxicity against human DU145 cells; assay type: functional
MCF7 = assay: Cytotoxicity against human MCF7 cells; assay type: functional
NCI/ADR-RES = assay: Cytotoxicity against human NCI/ADR-RES cells; assay type: functional
HCT-116 [34] = assay: Induction of cell cycle arrest in human HCT116 assessed as accumulation at G1-phase at 10 uM after 24 hrs by FACS analysis; assay type: functional
HCT-116 [35] = assay: Induction of cell cycle arrest in human HCT116 assessed as accumulation at S-phase at 10 uM after 24 hrs by FACS analysis; assay type: functional
HCT-116 [36] = assay: Induction of cell cycle arrest in human HCT116 assessed as accumulation at G2/M-phase at 10 uM after 24 hrs by FACS analysis; assay type: functional

SMILES: CC(=O)O[C@H]1C(=O)[C@@]2(C)[C@H]([C@H](OC(=O)c3ccccc3)[C@]3(O)C[C@H](OC(=O)[C@H](O)[C@@H](NC(=O)c4ccccc4)c4ccccc4)C(C)=C1C3(C)C)[C@]1(OC(C)=O)CO[C@@H]1C[C@@H]2O
- inhibition (A549 [1]): inactive

SMILES: CCCCC[C@H]1C[C@@H]2CCC[C@@H](C[C@@H](OC)C[C@@H]3C[C@@H](OC(=O)/C=C\CCc4coc(/C=C\CNC(=O)OC)n4)C[C@H](CC(=O)O1)O3)O2
- Activity (HCT-116 [2]): 40%
- Activity (HCT-116 [3]): Active
- IC50 [4]: 1.8 nM
- inhibition (Saccharomyces cerevisiae [5]): Active
- IC50 [6]: 6 nM
- Activity (Saccharomyces cerevisiae [7]): inactive
- Activity (Saccharomyces cerevisiae [8]): inactive
- inhibition (Saccharomyces cerevisiae [9]): Active
- GI50 (A549 [10]): 0.8 nM
- GI50 (PC-3 [11]): 0.8 nM
- GI50 (HCT-116 [12]): 0.3 nM
- Activity (HCT-116 [13]): 61%
- inhibition at 100 µM (HCT-116 [14]): 27%
- Activity (HCT-116 [15]): 6%
- Activity (Saccharomyces cerevisiae [16]): Active
- Activity (Saccharomyces cerevisiae [17]): Active
- Activity (Saccharomyces cerevisiae [18]): Active
- Activity (Saccharomyces cerevisiae [19]): Active
- Activity (Saccharomyces cerevisiae [20]): Active
- Activity (Saccharomyces cerevisiae [21]): Active
- zone of inhibition at 1 µg/disc (Saccharomyces cerevisiae [22]): 36 mm
- zone of inhibition at 1 µg/disc (Saccharomyces cerevisiae [23]): 25 mm
- zone of inhibition at 0.5 µg/disc (Saccharomyces cerevisiae [24]): 21 mm
- IC50 [25]: 2.6 nM
- inhibition (A549 [26]): inactive
- inhibition (143B [27]): Dose-dependent effect
- inhibition (143B [28]): Active
- Activity [29]: inactive

SMILES: C[C@@H]1C[C@@H]([C@H](O)CC2CC(=O)NC(=O)C2)C(=O)[C@@H](C)C1 [CYCLOHEXIMIDE]
- zone of inhibition at 0.5 µg/disc (Saccharomyces cerevisiae [30]): 30 mm

SMILES: COC(=O)NC/C=C\c1nc(CC/C=C\C(=O)O[C@@H]2C[C@H]3C[C@H](OC)C[C@H]4O[C@@H](CC[C@@H]4C)C[C@H](/C=C/CC(C)C)OC(=O)C[C@@H](C2)O3)co1
- GI50 (K562): 280 nM
- GI50 (A549 [31]): 670 nM
- GI50 (NCI-H226): 280 nM
- GI50 (HCT-116 [32]): 670 nM
- GI50 (SF-268): 280 nM
- GI50 (Malme-3M): 670 nM
- GI50 (M14): 280 nM
- GI50 (SK-MEL-5): 670 nM
- GI50 (OVCAR-8): 280 nM
- GI50 (SK-OV-3): 670 nM
- GI50 (786-0): 280 nM
- GI50 (CAKI-1): 670 nM
- GI50 (PC-3 [33]): 280 nM
- GI50 (DU-145): 670 nM
- GI50 (MCF7): 280 nM
- GI50 (NCI/ADR-RES): 670 nM
- Activity (HCT-116 [34]): 71%
- Activity (HCT-116 [35]): 17%
- Activity (HCT-116 [36]): 8%

SMILES: CCC[C@@H]1C[C@H](OC)C[C@H](C)C[C@@H]2C[C@@H](OC(=O)/C=C\CCc3coc(/C=C\CNC(=O)OC)n3)C[C@H](CC(=O)O1)O2 [NEOPELTOLIDE]
- IC50 [4]: 0.6 nM
- IC50 [6]: 2 nM
- Activity (Saccharomyces cerevisiae [7]): inactive
- Activity (Saccharomyces cerevisiae [8]): inactive
- GI50 (A549 [10]): 0.5 nM
- GI50 (PC-3 [11]): 0.3 nM
- GI50 (HCT-116 [12]): 0.5 nM
- zone of inhibition at 1 µg/disc (Saccharomyces cerevisiae [22]): 46 mm
- zone of inhibition at 1 µg/disc (Saccharomyces cerevisiae [23]): 33 mm
- IC50 [25]: 1.3 nM
- inhibition (A549 [26]): inactive
- Activity [29]: inactive
